Assays:
[1] = biological target: T1, Toll-like receptor 9 (Mus musculus) (UniProt Q9EQU3); assay: Activation of mouse TLR9 expressed in HEK293 cells assessed as induction of NF-kappaB activity after 18 hrs by SEAP assay; format: cell-based
T1 sequence (whole entry): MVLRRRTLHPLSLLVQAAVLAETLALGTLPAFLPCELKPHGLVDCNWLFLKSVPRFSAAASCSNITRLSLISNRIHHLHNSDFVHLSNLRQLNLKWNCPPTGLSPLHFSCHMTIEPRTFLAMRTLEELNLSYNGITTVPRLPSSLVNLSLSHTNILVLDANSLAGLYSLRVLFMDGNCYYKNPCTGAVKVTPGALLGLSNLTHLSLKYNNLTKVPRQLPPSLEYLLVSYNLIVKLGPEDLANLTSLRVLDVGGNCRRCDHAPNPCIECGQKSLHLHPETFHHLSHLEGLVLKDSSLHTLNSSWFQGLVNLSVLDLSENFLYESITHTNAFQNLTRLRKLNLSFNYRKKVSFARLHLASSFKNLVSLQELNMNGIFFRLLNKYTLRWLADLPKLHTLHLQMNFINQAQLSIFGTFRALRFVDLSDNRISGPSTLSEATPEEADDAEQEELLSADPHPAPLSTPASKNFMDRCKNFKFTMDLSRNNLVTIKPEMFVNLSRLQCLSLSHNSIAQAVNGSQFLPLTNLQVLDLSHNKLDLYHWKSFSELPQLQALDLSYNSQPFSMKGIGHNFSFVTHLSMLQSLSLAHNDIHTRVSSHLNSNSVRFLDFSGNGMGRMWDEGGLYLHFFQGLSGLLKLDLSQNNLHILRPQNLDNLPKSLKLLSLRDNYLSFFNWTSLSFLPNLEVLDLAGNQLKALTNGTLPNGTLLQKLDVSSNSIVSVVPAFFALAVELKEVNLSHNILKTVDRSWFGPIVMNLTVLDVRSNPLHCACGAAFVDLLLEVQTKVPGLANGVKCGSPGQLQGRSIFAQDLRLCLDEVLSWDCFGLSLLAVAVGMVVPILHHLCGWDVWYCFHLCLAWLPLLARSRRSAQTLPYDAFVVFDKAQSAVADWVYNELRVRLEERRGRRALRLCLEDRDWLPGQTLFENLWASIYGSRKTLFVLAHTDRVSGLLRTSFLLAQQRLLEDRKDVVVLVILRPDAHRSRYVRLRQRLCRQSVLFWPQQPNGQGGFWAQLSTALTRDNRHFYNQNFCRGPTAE
Procedure, shortened: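 HEK293 cells stably expressing mouse TLR9 were grown in DMEM with 10% heat-inactivated FBS. At 80% confluence they were transiently transfected with a SEAP reporter plasmid (100 ng/well, lipofectamine) for 6 h. Medium was then replaced and agonists were added for 18 h. Supernatant SEAP was read with QuantiBlue substrate at 620-645 nm. Results are expressed as fold NF-κB activity over PBS control.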

[2] = biological target: T1, Toll-like receptor 9 (Mus musculus); assay: Induction of TLR9-mediated IL6 production in C57BL/6 mouse spleen cells after 24 hrs by ELISA; format: cell-based
Procedure, shortened: (§1)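 C57BL/6 mouse spleen cells were cultured with agonists at 0.1, 0.3, 1, 3 and 10 μg/mL for 24 h. Secreted IL-12 and IL-6 in the supernatants were measured by ELISA. Values are averages of triplicate wells from one representative of at least two independent experiments.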

[3] = biological target: T2, Toll-like receptor 9 (Homo sapiens) (UniProt Q9NR96); assay: Induction of TLR9-mediated immune stimulation in human PBMC assessed as IL1Ralpha production at 10 ug/ml after 24 hrs by luminex multiplex assay (RVb = 0.12 +/- 0.03 ng/ml)
T2 sequence (whole entry): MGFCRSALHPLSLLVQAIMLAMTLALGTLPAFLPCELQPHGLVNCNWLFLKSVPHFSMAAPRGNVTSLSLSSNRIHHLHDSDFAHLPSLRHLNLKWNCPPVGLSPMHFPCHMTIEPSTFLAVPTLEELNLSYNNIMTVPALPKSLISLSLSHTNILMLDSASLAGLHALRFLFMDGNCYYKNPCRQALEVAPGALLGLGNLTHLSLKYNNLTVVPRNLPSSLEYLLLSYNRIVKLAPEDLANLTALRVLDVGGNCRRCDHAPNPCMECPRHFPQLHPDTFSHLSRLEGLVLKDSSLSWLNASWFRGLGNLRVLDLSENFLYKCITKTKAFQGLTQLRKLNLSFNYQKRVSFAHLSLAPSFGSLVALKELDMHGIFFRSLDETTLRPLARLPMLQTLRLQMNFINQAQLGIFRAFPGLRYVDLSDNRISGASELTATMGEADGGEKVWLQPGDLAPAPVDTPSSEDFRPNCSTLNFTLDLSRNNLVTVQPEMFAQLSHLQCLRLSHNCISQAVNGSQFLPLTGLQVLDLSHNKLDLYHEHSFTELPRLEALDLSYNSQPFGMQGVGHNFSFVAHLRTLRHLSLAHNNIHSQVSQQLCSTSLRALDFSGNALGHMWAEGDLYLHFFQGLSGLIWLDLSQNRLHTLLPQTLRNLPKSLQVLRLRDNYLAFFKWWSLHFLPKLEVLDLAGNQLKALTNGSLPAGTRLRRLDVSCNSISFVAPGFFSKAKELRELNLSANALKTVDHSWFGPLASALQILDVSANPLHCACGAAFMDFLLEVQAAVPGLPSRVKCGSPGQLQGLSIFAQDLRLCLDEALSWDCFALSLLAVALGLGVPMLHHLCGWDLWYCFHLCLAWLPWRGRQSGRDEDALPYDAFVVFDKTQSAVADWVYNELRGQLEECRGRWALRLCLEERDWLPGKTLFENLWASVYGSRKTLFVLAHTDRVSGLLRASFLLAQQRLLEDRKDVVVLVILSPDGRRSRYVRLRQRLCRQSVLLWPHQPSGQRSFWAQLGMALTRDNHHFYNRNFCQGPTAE

[4] = biological target: T2, Toll-like receptor 9 (Homo sapiens); assay: Induction of TLR9-mediated immune stimulation in human PBMC assessed as MCP1 production at 10 ug/ml after 24 hrs by luminex multiplex assay (RVb = 0.08 +/- 0.02 ng/ml)
[5] = biological target: T2, Toll-like receptor 9 (Homo sapiens); assay: Induction of TLR9-mediated immune stimulation in human PBMC assessed as MIP1beta production at 10 ug/ml after 24 hrs by luminex multiplex assay (RVb = 0.03 +/- 0.02 ng/ml)
[6] = biological target: T2, Toll-like receptor 9 (Homo sapiens); assay: Induction of TLR9-mediated immune stimulation in human PBMC assessed as MCP1 production at 2 ug/ml after 24 hrs by luminex multiplex assay (RVb = 0.08 +/- 0.02 ng/ml)
[7] = biological target: T1, Toll-like receptor 9 (Mus musculus); assay: Induction of TLR9-mediated IL12 production in C57BL/6 mouse spleen cells after 24 hrs by ELISA; format: cell-based; procedure, shortened: as §1
[8] = biological target: T2, Toll-like receptor 9 (Homo sapiens); assay: Induction of TLR9-mediated immune stimulation in human PBMC assessed as IL6 production at 10 ug/ml after 24 hrs by luminex multiplex assay (RVb = 0.01 ng/ml)
[9] = biological target: T2, Toll-like receptor 9 (Homo sapiens); assay: Induction of TLR9-mediated immune stimulation in human PBMC assessed as MIP1alpha production at 10 ug/ml after 24 hrs by luminex multiplex assay (RVb = 0.01 ng/ml)
[10] = biological target: T2, Toll-like receptor 9 (Homo sapiens); assay: Induction of TLR9-mediated immune stimulation in human PBMC assessed as MIP1beta production at 2 ug/ml after 24 hrs by luminex multiplex assay (RVb = 0.03 +/- 0.02 ng/ml)

Activity [1] | Activity [2] | Activity [3] [ng/mL] | Activity [4] [ng/mL] | Activity [5] [ng/mL] | Activity [6] [ng/mL] | Activity [7] | Activity [8] [ng/mL] | Activity [9] [ng/mL] | Activity [10] [ng/mL] | Compound
Dose-dependent effect | Dose-dependent effect | 63 | 0.64 | 0.61 | 0.25 | Dose-dependent effect | 0.47 | 0.17 | 0.12 | Cc1cn([C@H]2C[C@H](OCCC(O)CCOP(=O)(S)O[C@H]3C[C@H](n4cc(C)c(=O)[nH]c4=O)O[C@@H]3COP(=O)(S)O[C@H]3[C@@H](O)[C@H](n4ccc(N)nc4=O)O[C@@H]3COP(=O)(S)O[C@H]3C[C@H](n4cc(C)c(=O)[nH]c4=O)O[C@@H]3COP(=O)(S)O[C@H]3C[C@H](n4cc(C)c(=O)[nH]c4=O)O[C@@H]3COP(=O)(S)O[C@H]3C[C@H](n4ccc5c(=O)[nH]c(N)nc54)O[C@@H]3COP(=O)(S)O[C@H]3[C@@H](O)[C@H](n4ccc(N)nc4=O)O[C@@H]3COP(=O)(S)O[C@H]3C[C@H](n4cc(C)c(=O)[nH]c4=O)O[C@@H]3COP(=O)(S)O[C@H]3[C@@H](O)[C@H](n4cnc5c(=O)[nH]c(N)nc54)O[C@@H]3COP(=O)(S)O[C@H]3C[C@H](n4cc(C)c(=O)[nH]c4=O)O[C@@H]3COP(=O)(S)O[C@H]3[C@@H](O)[C@H](n4ccc(N)nc4=O)O[C@@H]3COP(=O)(S)O[C@H]3C[C@H](n4cc(C)c(=O)[nH]c4=O)O[C@@H]3CO)[C@@H](COP(=O)(S)O[C@H]3[C@@H](O)[C@H](n4ccc(N)nc4=O)O[C@@H]3COP(=O)(S)O[C@H]3C[C@H](n4cc(C)c(=O)[nH]c4=O)O[C@@H]3COP(=O)(S)O[C@H]3C[C@H](n4cc(C)c(=O)[nH]c4=O)O[C@@H]3COP(=O)(S)O[C@H]3C[C@H](n4ccc5c(=O)[nH]c(N)nc54)O[C@@H]3COP(=O)(S)O[C@H]3[C@@H](O)[C@H](n4ccc(N)nc4=O)O[C@@H]3COP(=O)(S)O[C@H]3C[C@H](n4cc(C)c(=O)[nH]c4=O)O[C@@H]3COP(=O)(S)O[C@H]3[C@@H](O)[C@H](n4cnc5c(=O)[nH]c(N)nc54)O[C@@H]3COP(=O)(S)O[C@H]3C[C@H](n4cc(C)c(=O)[nH]c4=O)O[C@@H]3COP(=O)(S)O[C@H]3[C@@H](O)[C@H](n4ccc(N)nc4=O)O[C@@H]3COP(=O)(S)O[C@H]3C[C@H](n4cc(C)c(=O)[nH]c4=O)O[C@@H]3CO)O2)c(=O)[nH]c1=O (stereo not given in full)
Dose-dependent effect | Dose-dependent effect | 69.9 | 7.13 | 0.96 | 0.22 | Dose-dependent effect | 0.58 | 0.27 | 0.08 | Cc1cn([C@H]2C[C@H](OCCOCCOCCOCCOP(=O)(S)O[C@H]3C[C@H](n4cc(C)c(=O)[nH]c4=O)O[C@@H]3COP(=O)(S)O[C@H]3[C@@H](O)[C@H](n4ccc(N)nc4=O)O[C@@H]3COP(=O)(S)O[C@H]3C[C@H](n4cc(C)c(=O)[nH]c4=O)O[C@@H]3COP(=O)(S)O[C@H]3C[C@H](n4cc(C)c(=O)[nH]c4=O)O[C@@H]3COP(=O)(S)O[C@H]3C[C@H](n4ccc5c(=O)[nH]c(N)nc54)O[C@@H]3COP(=O)(S)O[C@H]3[C@@H](O)[C@H](n4ccc(N)nc4=O)O[C@@H]3COP(=O)(S)O[C@H]3C[C@H](n4cc(C)c(=O)[nH]c4=O)O[C@@H]3COP(=O)(S)O[C@H]3[C@@H](O)[C@H](n4cnc5c(=O)[nH]c(N)nc54)O[C@@H]3COP(=O)(S)O[C@H]3C[C@H](n4cc(C)c(=O)[nH]c4=O)O[C@@H]3COP(=O)(S)O[C@H]3[C@@H](O)[C@H](n4ccc(N)nc4=O)O[C@@H]3COP(=O)(S)O[C@H]3C[C@H](n4cc(C)c(=O)[nH]c4=O)O[C@@H]3CO)[C@@H](COP(=O)(S)O[C@H]3[C@@H](O)[C@H](n4ccc(N)nc4=O)O[C@@H]3COP(=O)(S)O[C@H]3C[C@H](n4cc(C)c(=O)[nH]c4=O)O[C@@H]3COP(=O)(S)O[C@H]3C[C@H](n4cc(C)c(=O)[nH]c4=O)O[C@@H]3COP(=O)(S)O[C@H]3C[C@H](n4ccc5c(=O)[nH]c(N)nc54)O[C@@H]3COP(=O)(S)O[C@H]3[C@@H](O)[C@H](n4ccc(N)nc4=O)O[C@@H]3COP(=O)(S)O[C@H]3C[C@H](n4cc(C)c(=O)[nH]c4=O)O[C@@H]3COP(=O)(S)O[C@H]3[C@@H](O)[C@H](n4cnc5c(=O)[nH]c(N)nc54)O[C@@H]3COP(=O)(S)O[C@H]3C[C@H](n4cc(C)c(=O)[nH]c4=O)O[C@@H]3COP(=O)(S)O[C@H]3[C@@H](O)[C@H](n4ccc(N)nc4=O)O[C@@H]3COP(=O)(S)O[C@H]3C[C@H](n4cc(C)c(=O)[nH]c4=O)O[C@@H]3CO)O2)c(=O)[nH]c1=O (stereo not given in full)
